Assay results reported in article PMC9811456 (Molecular Pharmaceutics, 2022).
Where “and” joins values, the source holds several entries; their conditions need not be identical. Equal entries are not always repeated. Entries after “also recorded” stand apart in the source; their conditions may differ.

Columns and labels:
[1] = Metabolic stability in rat hepatocytes; assay type: in vitro ADME
Method in brief: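 In hepatocyte stability, compound at 1 μM was incubated in duplicate with 0.5 × 10^6 cells/mL at 37 °C. Samples were taken over 2 h and quenched and precipitated with ice-cold methanol (1:1). The soluble fraction was analysed by LC–MS/MS.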

[2] = test system: human foreskin fibroblast (HFF) cells; assay: Intracellular conversion to CDV-PP, HFF model; assay type: cell-based; conditions: 30 nM, 72 h
Method in brief: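 Primary HFF cells (passage ≤10) were seeded at 6 × 10^6 per T-75 flask for 24 h. They were exposed in triplicate to 30 nM compound or vehicle in DMEM/2% FBS at 37 °C, 5% CO2 for 72 h, after preincubating the dosing solutions 24 h at 37 °C. Half the flasks were counted. The rest were rinsed in chilled saline and lysed in methanol:water 70:30. Prodrug, CDV and CDV-PP were measured by LC–MS/MS (5–2000 nM qualified range). Results are mean ± SD.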

ADV5 (Adenoid 75) = assay: Antiviral CPE assay, ADV5; assay type: cell-based, adenovirus (AdV-5); conditions: CC50/EC50
HSV1 (E-377) = assay: microbe, parasite or virus in culture; assay type: cell-based, herpesvirus 1 (HSV-1)
HSV2 (G) = assay: microbe, parasite or virus in culture; assay type: cell-based, herpesvirus 2 (HSV-2)
VZV (Ellen) = assay: microbe, parasite or virus in culture; assay type: cell-based, varicella-zoster virus
HCMV (AD169) = assay: Antiviral CPE assay, HCMV AD169; assay type: cell-based, human cytomegalovirus; conditions: CC50/EC50
MCMV (Smith) = assay: Antiviral qPCR assay, MCMV in MEF cells; assay type: cell-based, murine cytomegalovirus; conditions: CC50/EC50
EBV (Akata) = assay: Antiviral qPCR assay, EBV; assay type: cell-based, Epstein–Barr virus; conditions: for SI EBV (Akata): CC50/EC50; for EC50: human gammaherpesvirus 4, Akata, 72 h, read-out: EC50 EBV (Akata)
HHV-6B (Z29) = assay: Antiviral qPCR assay, HHV-6B; assay type: cell-based, human herpes virus-6B; conditions: for SI HHV-6B (Z29): CC50/EC50; for EC50: Homo sapiens, MOLT-3, 168 h, read-out: EC50 HHV-6B (Z29)
HHV-8 (BCBL-1) = assay: Antiviral qPCR assay, HHV-8; assay type: cell-based, human herpes virus 8; conditions: for SI HHV-8 (BCBL-1): CC50/EC50; for EC50: Homo sapiens, BCBL1, 168 h, read-out: EC50 HHV-8 (BCBL-1)
JC virus (MAD-4) = assay: Antiviral qPCR assay, JC virus; assay type: cell-based; conditions: for SI JC virus (MAD-4): CC50/EC50; for EC50: JC polyomavirus, COS-7, 168 h, read-out: EC50 JC virus (MAD-4)
BK virus (Gardner) = assay: Antiviral qPCR assay, BK virus; assay type: cell-based; conditions: CC50/EC50
[3] = PK in mice after a single intravenous dose; assay type: in vivo; conditions: mouse, plasma, 1 mg/kg
[4] = Oral pharmacokinetics and biodistribution in mice; assay type: in vivo, male CFW mice
[5] = cited from earlier work
HCMV (GDG^RK17) = assay: Antiviral assay, HCMV GDGRK17; assay type: cell-based, human cytomegalovirus; conditions: CC50/EC50; single replicate
vaccinia (Copenhagen) = assay: microbe, parasite or virus in culture; assay type: cell-based
[6] = test system: human adenovirus type 6 (AdV 6), strain tonsil 99 (HAdV-C6); assay: Hamster model of AdV; assay type: in vivo, immunosuppressed male Syrian hamsters; conditions: IP, 37 mg/kg induction then 20 mg/kg three times weekly
Method in brief: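 Male Syrian hamsters were immunosuppressed with IP cyclophosphamide (140 mg/kg induction, then 100 mg/kg). They received IV 3 × 10^10 pfu/kg AdV 6. There were 7 groups (n = 15), including uninfected vehicle and drug-only (1 mg/kg PO QD) controls. Test compound was given at 0.1, 0.3 or 1 mg/kg, and CDV IP (37, then 20 mg/kg thrice weekly) from day −1. Animals were weighed and observed daily. Liver TCID50 (HEK-293) was taken day 5, with serum transaminases. Survival was compared by log-rank and weight by mixed-effect analysis.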

HCMV = conditions: read-out: EC50 against CMV; cited from earlier work
HSV-1 = conditions: read-out: EC50 against HSV-1; published data ref 42; cited from earlier work
HSV-2 = conditions: read-out: EC50 against HSV-2; published data ref 42; cited from earlier work
VZV = conditions: read-out: EC50 against VZV; published data ref 42; cited from earlier work
[7] = equimolar oral doses, BCV vs NPP-669

CCCCCCCCCCCCCCCCOCCCOP(=O)(O)CO[C@H](CO)Cn1ccc(N)nc1=O [BCV, brincidofovir]
half-life at 1 μM [1]: 2.37 h | hepatocyte CLint at 1 μM [1]: 9.73 µL/min/1e6 cells | intracellular pro-drug level [2]: highest levels of intracellular pro-drug | SI ADV5 (Adenoid 75) (ADV5 (Adenoid 75)): 46 | SI HSV1 (E-377) (HSV1 (E-377); CC50/EC50): >33 | EC50 (HSV1 (E-377); Human alphaherpesvirus 1, HFF, read-out: EC50 HSV1 (E-377)): 30 ± 20 nM | SI HSV2 (G) (HSV2 (G); CC50/EC50): >50 | EC50 (HSV2 (G); Human alphaherpesvirus 2, HFF, read-out: EC50 HSV2 (G)): 20 ± 10 nM | SI VZV (Ellen) (VZV (Ellen); CC50/EC50): 114 | EC50 (VZV (Ellen); Human alphaherpesvirus 3, HFF, read-out: EC50 VZV (Ellen)): 5 ± 5 nM | SI HCMV (AD169) (HCMV (AD169)): 540 | SI MCMV (Smith) (MCMV (Smith)): >244 | SI EBV (Akata) (EBV (Akata)): >11 | EC50 (EBV (Akata)): 90 ± 90 nM | SI HHV-6B (Z29) (HHV-6B (Z29)): 16 | EC50 (HHV-6B (Z29)): 30 ± 20 nM | SI HHV-8 (BCBL-1) (HHV-8 (BCBL-1)): 690 | EC50 (HHV-8 (BCBL-1)): 1 nM | SI JC virus (MAD-4) (JC virus (MAD-4)): >3 | EC50 (JC virus (MAD-4)): 350 ± 260 nM | SI BK virus (Gardner) (BK virus (Gardner)): 180 | AUC [3]: 171 ng·h/mL | Cmax [3]: 491 ng/mL | Vd [3]: 3.7 L/kg | clearance [3]: 122 mL/min/kg | half-life [3]: 0.4 h | prodrug exposure in liver tissue [4, 7]: significantly higher levels than NPP-669 | prodrug levels in intestinal tissue [4, 7]: retained at substantially higher levels than NPP-669 in the intestinal tissue | plasma levels over 24 h ([4]; single oral dose, NPP-669 30 mg/kg, BCV equimolar (26 mg/kg)): > 0.003 μM and > 2 ng/mL | GI toxicity ([5]; daily doses at 10 mg/kg ref 36): GI toxicity was noted | NOAEL ([5]; twice weekly, in rats over 13 weeks ref 36): 15 mg/kg

Nc1ccn(C[C@@H](CO)OCP(=O)(O)O)c(=O)n1 [CDV, cidofovir]
intracellular levels of CDV or CDV-PP ([2]; below the detection limit): ≤ 10 ng/mL | SI ADV5 (Adenoid 75) (ADV5 (Adenoid 75)): >23 | SI HCMV (GDG^RK17) (HCMV (GDG^RK17)): >1034 | SI EBV (Akata) (EBV (Akata)): >10 | EC50 (EBV (Akata)): 10100 ± 3440 nM | SI HHV-6B (Z29) (HHV-6B (Z29)): 10 | EC50 (HHV-6B (Z29)): 7090 ± 3590 nM | SI HHV-8 (BCBL-1) (HHV-8 (BCBL-1)): >67 | EC50 (HHV-8 (BCBL-1)): 1500 ± 700 nM | SI JC virus (MAD-4) (JC virus (MAD-4)): >8 | EC50 (JC virus (MAD-4)): 18400 ± 16000 nM | SI BK virus (Gardner) (BK virus (Gardner)): >26 | SI vaccinia (Copenhagen) (vaccinia (Copenhagen)): >10 | EC50 (vaccinia (Copenhagen); Orthopoxvirus vaccinia, HFF, read-out: EC50 vaccinia (Copenhagen)): 14600 nM | toxicity of the dose needed for antiviral efficacy [6]: low-grade toxicity; also recorded: toxic dose | EC50 (HCMV): ~1000 nM | EC50 (HSV-1): 3000 to 5000 nM | EC50 (HSV-2): 5000 to 6000 nM | EC50 (VZV): 500 nM

Nc1nc(O)c2ncn(COC(CO)CO)c2n1 [ganciclovir]
SI HCMV (AD169) (HCMV (AD169)): >92 | SI MCMV (Smith) (MCMV (Smith)): >19
